Data set [1] deals with Canis familiaris. Put plainly: Gastrointestinal motility was reported after intravenous administration at a dose 1 mg/kg to dogs as induction number of GMC (gaint migrating contractions). The data set is classed as functional, Canis lupus familiaris. Put shortly:
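Colonic contractions were recorded by a force transducer implanted on the ascending colon and analyzed by computer. Colonic motility is expressed as the number of giant migrating contractions induced after dosing.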

Data set [2] has as its target 5-hydroxytryptamine receptor 4 (Cavia porcellus, UniProt O70528). Put plainly: Inhibitory activity against 5-hydroxytryptamine 4 receptor of guinea pig striatum using [3H]GR-113808 as radioligand. The data set is classed as tissue-based.
In data set [3] the test system is Canis familiaris. Description: Gastrointestinal motility was reported after intravenous administration at a dose 1 mg/kg to dogs in stomach. Format: functional, Canis lupus familiaris. An outline of the steps:
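Contractions were recorded by force transducers implanted on the gastric antrum and analyzed by computer. The motor index is the area between the contraction wave and baseline, i.e. amplitude (voltage) × time in min over a fixed period. The index for the 30 min after dosing is expressed as a percentage of that for the 30 min before.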

The species named for the next data set is Mus musculus. Put plainly: Dose at which the compound induced fecal excretion in mice. To be noted: in vivo. Format: organism-based, Feces. An outline of the steps:
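Unfasted mice were dosed subcutaneously, and fecal excretion was the read-out.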

The structures appear in SMILES notation. pIC50: −log10 of the molar value.

Sequence of 5-hydroxytryptamine receptor 4 (O70528 whole entry): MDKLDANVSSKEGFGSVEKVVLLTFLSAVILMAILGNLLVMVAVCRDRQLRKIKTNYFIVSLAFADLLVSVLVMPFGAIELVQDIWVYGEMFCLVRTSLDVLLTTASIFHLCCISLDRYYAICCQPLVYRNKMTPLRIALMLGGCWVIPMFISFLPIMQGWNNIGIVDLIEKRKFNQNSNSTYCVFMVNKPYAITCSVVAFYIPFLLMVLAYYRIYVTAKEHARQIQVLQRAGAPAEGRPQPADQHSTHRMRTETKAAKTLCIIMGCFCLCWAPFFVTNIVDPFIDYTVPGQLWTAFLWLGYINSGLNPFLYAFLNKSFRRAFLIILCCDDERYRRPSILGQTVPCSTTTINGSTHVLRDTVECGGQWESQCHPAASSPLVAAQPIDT

`COc1cc(N)c(Cl)cc1C(=O)NC1CCN(CC2CCN(CCCCCN)CC2)CC1` came in with an Induction number in the data set with Canis familiaris [1] of 4. In addition, the pIC50 (commonly the IC50 on a negative log10 scale, so that one unit is a factor of ten) in data set [2] was 7.95. Also, in the data set with Canis familiaris [3], the “Gastric motor index, % of pre-dose” value is recorded as 194%.

In turn, `COc1cc(N)c(Cl)cc1C(=O)NC1CCN(CC2CCN(CCCN)CC2)CC1` returned an Induction number in the data set with Canis familiaris [1] of 7. In data set [2], this compound had a pIC50 of 7.87. In addition, the “Gastric motor index, % of pre-dose” value in the data set on Canis familiaris [3] amounted to 151%.

`COc1cc(N)c(Cl)cc1C(=O)NC1CCN(CC2CCN(C(=O)C(C)N)CC2)CC1` (stereo not drawn): the negative logarithm of the IC50 (pIC50) in data set [2] is 8.30. Moreover, the “Gastric motor index, % of pre-dose” value in the data set on Canis familiaris [3] turned out to be 127%.

`COc1cc(N)c(Cl)cc1C(=O)NC1CCN(CC2CCN(C(=O)CCCCN)CC2)CC1` showed a pIC50 in data set [2] of 8.41. For the same compound, the “Gastric motor index, % of pre-dose” value with Canis familiaris [3] came to 112%.

`COc1cc(N)c(Cl)cc1C(=O)NC1CCN(CC2CCN(C(=O)CCCN)CC2)CC1`: the Induction number with Canis familiaris [1] came out at 5. The compound also showed a pIC50 in data set [2] of 8.40. Moreover, the “Gastric motor index, % of pre-dose” value in the data set with Canis familiaris [3] was 130%.

In turn, `COc1cc(N)c(Cl)cc1C(=O)NC1CCN(CC2CCN(C(=O)C(C)CN)CC2)CC1` (stereo not drawn) gave a pIC50 in data set [2] of 8.29. Moreover, the “Gastric motor index, % of pre-dose” value in the data set with Canis familiaris [3] stood at 121%.

In data set [2], `COc1cc(N)c(Cl)cc1C(=O)NC1CCN(CC2CCN(CC(O)CN)CC2)CC1` (stereo not drawn) gave a pIC50 of 7.84. In the data set with Canis familiaris [3], the “Gastric motor index, % of pre-dose” value is given as 121%.

For `COc1cc(N)c(Cl)cc1C(=O)NC1CCN(CC2CCN(CC(C)CN)CC2)CC1` (stereo not drawn), in the data set on Canis familiaris [1], the Induction number turned out to be 1. In addition, the pIC50 in data set [2] was 7.84. Besides, the “Gastric motor index, % of pre-dose” value in the data set with Canis familiaris [3] was found to be 177%.

With `COc1cc(N)c(Cl)cc1C(=O)NC1CCN(CC2CCN(CCCCN)CC2)CC1`, in the data set on Canis familiaris [1], the Induction number is listed as 6. This compound had a pIC50 in data set [2] of 8.19. For the same compound, the Dose in the data set filed under Mus musculus is > 1 mg/kg. The “Gastric motor index, % of pre-dose” value with Canis familiaris [3] worked out at 148%.

Compound `CCOc1cc(N)c(Cl)cc1C(=O)NCC1CN(Cc2ccc(F)cc2)CCO1` (stereo not drawn) [MOSAPRIDE] gave a pIC50 in data set [2] of 6.95. In the data set on Canis familiaris [3], the “Gastric motor index, % of pre-dose” value was 188%.

With `COc1cc(N)c(Cl)cc1C(=O)NCC(O)CN1CCC(CN2CCC(N)CC2)CC1` (stereo not drawn), the negative-log IC50 (pIC50) in data set [2] is 7.39.

On to `COc1cc(N)c(Cl)cc1C(=O)NC1CCN(CC2CCN(CCN)CC2)CC1`, for which, in data set [2], the pIC50 is 7.84. Also, in the data set with Canis familiaris [3], the “Gastric motor index, % of pre-dose” value is 127%.

`COc1cc(N)c(Cl)cc1C(=O)NC1CCN(CC2CCN(CCCNS(C)(=O)=O)CC2)CC1`: the Induction number with Canis familiaris [1] was 2. The same compound showed a pIC50 in data set [2] of 7.68. The “Gastric motor index, % of pre-dose” value in the data set with Canis familiaris [3] was determined as 151%.

Regarding `COc1cc(N)c(Cl)cc1C(=O)NC1CCN(C(=O)C2CCN(C(=O)CCCN)CC2)CC1`, in the data set on Canis familiaris [1], the Induction number is on record as 2. Also, in data set [2], the pIC50 was 6.37. The “Gastric motor index, % of pre-dose” value in the data set on Canis familiaris [3] came to 132%.

In the case of `COc1cc(N)c(Cl)cc1C(=O)NC1CCN(CC2CCN(C(=O)C(N)C(C)C)CC2)CC1` (stereo not drawn), in data set [2], the pIC50 was 8.60. In the data set with Canis familiaris [3], the “Gastric motor index, % of pre-dose” value worked out at 147%.

In data set [2], `COc1cc(N)c(Cl)cc1C(=O)NC1CCN(CC2CCN(C(=O)C(C)(C)N)CC2)CC1` gave a pIC50 of 8.59. Besides, the “Gastric motor index, % of pre-dose” value in the data set on Canis familiaris [3] is listed as 112%.

`COc1cc(N)c(Cl)cc1C(=O)NC1CCN(CC2CCN(C(=O)CCN)CC2)CC1` showed an Induction number with Canis familiaris [1] of 3. In addition, in data set [2], the pIC50 is 8.02. In addition, in the data set with Canis familiaris [3], the “Gastric motor index, % of pre-dose” value came to 107%.

Regarding `COc1cc(N)c(Cl)cc1C(=O)NC1CCN(CC2CCN(C(=O)CN)CC2)CC1`, the Induction number in the data set with Canis familiaris [1] amounted to 5. Besides, the pIC50 in data set [2] was 8.03. Moreover, the “Gastric motor index, % of pre-dose” value in the data set on Canis familiaris [3] is on record as 165%.

As for `CCCC(N)C(=O)N1CCC(CN2CCC(NC(=O)c3cc(Cl)c(N)cc3OC)CC2)CC1` (stereo not drawn), in the data set on Canis familiaris [1], the Induction number amounted to 1. Moreover, in data set [2], the pIC50 is 8.59. Also, in the data set on Canis familiaris [3], the “Gastric motor index, % of pre-dose” value is given as 117%.
